Assay outcomes: PubChem BioAssay, several laboratories
Only some compounds are listed: those with a hit (about 1.6% of all), similar ones and a draw of the others.
TLR4 MyD88 comp: inhibitors of TLR4-MyD88 association in cells, primary screen, cell-based, HeLa CL3-4, BLA complementation, FRET ratio | Toll-like receptor 4 (Homo sapiens) + Myeloid differentiation primary response protein … | HeLa CL3-4 TLR4/MyD88 BLA complementation | inhibition, % at 8.4 µM | 200,000 tested, 0.18% active | AID 861, 2007; in the data active = inhibition above about 25%;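 note: 0% = vehicle and 100% = reference inhibitor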
ABHD5 PLIN5 PPI: ABHD5-PLIN5 interaction inhibitors, primary screen, cell lysate, split luciferase complementation, luminescence. Perilipin-5 (Homo sapiens) + 1-acylglycerol-3-phosphate O-acyltransferase ABHD5 (Homo …. Split G. princeps luciferase complementation, 4 h. inhibition, % at 4 µM. 360,000 tested, 0.78% active;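 active = inhibition above the mean inhibition across every tested compound plus 3 SD, cut at about 22% in these data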;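 note: 0% = DMSO only wells and the 100% control is not disclosed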
TLR9-MyD88 block: inhibitors of TLR9-MyD88 association in cells, primary screen, cell-based, CHO, BLA complementation, fluorescence | Toll-like receptor 9 (Homo sapiens) + Myeloid differentiation primary response protein … | CCF4 FRET ratio | inhibition, % at 4.98 µM | 340,000 tested, 0.21% active | AID 504734, 2011;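 active = inhibition above the mean over all tested compounds plus 3 SD, cut at about 21% in these data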;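 note: 0% = DMSO only wells and 100% = clavulanate BLA inhibitor control wells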
Dynein cargo inh: inhibitors of GR-EGFP nuclear translocation, primary screen, dynein cargo transport inhibitor project, imaging, high-content, 3617.4 mouse cells. test concentration mostly 20 µM; stimulated with dexamethasone, 1 µM; stronger effect = lower value. z-score, hits read low. 220,000 tested, 0.47% active;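 active = plate z-score of nuclear minus cytoplasmic receptor signal below a set negative limit, without overly bright fluorescence or cell loss, cut at about -3.5 in these data, passing the limit was not always enough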;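 note: z-score of nuclear minus cytoplasmic ring GR-EGFP intensity difference per well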
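Schedule: 48 h induction, then 1 h compound, then 30 min agonist, 37 °C. Buffer or medium: tetracycline-free induction medium containing charcoal-stripped FBS. Reagent: 1.0 µM final dexamethasone stimulus. Evaluation: nuclear versus cytoplasmic GR-EGFP signal, averaged per well. Signal: high-content fluorescence imaging after fixation.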
B2AR ag: beta2AR agonists driving receptor internalization, primary screen, cell-based, FAP fluorogen, flow cytometry; 340,000 tested, 0.43% active; Am2.2-beta2AR cells; Beta-2 adrenergic receptor (Homo sapiens), P07550; response, % (concentration not given with the values);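 active = response above a set limit, near 3 SD of response in nonfluorescent compounds, cut at about 42% in these data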
Target sequence (P07550 whole entry, looked up): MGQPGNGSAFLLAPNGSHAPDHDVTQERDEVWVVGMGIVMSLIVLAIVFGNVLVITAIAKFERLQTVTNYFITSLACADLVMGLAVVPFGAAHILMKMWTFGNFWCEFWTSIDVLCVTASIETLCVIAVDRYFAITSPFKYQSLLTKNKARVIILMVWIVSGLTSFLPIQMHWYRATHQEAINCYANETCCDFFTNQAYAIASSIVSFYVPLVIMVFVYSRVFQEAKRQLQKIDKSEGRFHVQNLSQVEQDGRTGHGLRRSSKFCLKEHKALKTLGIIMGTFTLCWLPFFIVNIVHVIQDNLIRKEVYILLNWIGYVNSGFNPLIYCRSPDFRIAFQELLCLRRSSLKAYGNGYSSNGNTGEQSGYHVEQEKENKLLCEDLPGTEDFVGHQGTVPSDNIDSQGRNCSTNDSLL
NOD2-RIPK2 inh: NOD2-RIPK2 binding disruptors in cells, primary screen, fluorescence, CHO cells, BLA complementation | Receptor-interacting serine/threonine-protein kinase 2 (Homo sapiens), O43353 | CCF4 ratio | inhibition, % at 4.98 µM | 360,000 tested, 0.38% active; in the data active = inhibition above about 21%;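 note: 0% = vehicle only and 100% = reference blocker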
ABHD5 PLIN5 conf: ABHD5-PLIN5 interaction inhibitors, confirmation, biochemical, luminescence | 2,200 tested, 67% active | inhibition, % at 4 µM | AID 651612, 2012 | shares compounds with ABHD5 PLIN5 PPI; in the data active = inhibition above about 23%;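 note: 0% = DMSO vehicle wells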
HNF4 split-luc: HNF4 dimerization inhibitors, counter-screen for ABHD5-PLIN5 interaction inhibitor project, biochemical, split-luciferase complementation, luminescence; shares compounds with ABHD5 PLIN5 PPI; inhibition, % at 4 µM; 2,200 tested, 77% active; AID 651674, 2012;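 active = mean inhibition across replicate wells exceeding the computed hit threshold, cut at about 13% in these data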;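 note: light from luciferase halves that rejoin when HNF4 fusion proteins dimerize; 0% = DMSO only wells and the 100% control is not given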
Numbers without * were called inactive; x = no result given.

SMILES	TLR4 MyD88 comp	ABHD5 PLIN5 PPI	TLR9-MyD88 block	Dynein cargo inh	B2AR ag	NOD2-RIPK2 inh	ABHD5 PLIN5 conf	HNF4 split-luc
COc1ccccc1OCc1nnc(SCC(=O)NCc2ccco2)n1Cc1ccco1	-14	31*	3	-0.84	-3	-2	48*	34*
CCOC(=O)C1CCN(C(=O)c2ccc3c(Cl)c4c(nc3c2)CCCC4)CC1	x	2	7	x	9	9	x	x
O=C(Oc1ccccc1/C=C\C(=O)c1cc2ccccc2o1)c1cccc(F)c1	9	32*	-6	0.49	24	6	99*	95*
CN(CCc1ccccc1)C(C(=O)Nc1ccc2c(c1)OCCO2)C1CC1 (configuration not stated)	x	-2	x	x	x	-5	x	x
C=CCn1c(-c2ccc(S(=O)(=O)N3CCOCC3)cc2)csc1=Nc1ccccc1	4	-3	-10	-0.49	10	-2	x	x
O=C1/C(=C/c2ccc(C(=O)O)cc2)CCC/C1=C\c1ccc(C(=O)O)cc1	9	15	0	-1.1	-4	-1	x	x
Cn1cc(C(=O)N/N=C/C(Br)=C/c2ccccc2)ccc1=O	11	27*	-2	-0.78	-40	-5	8	75*
Cc1ccc(-c2nc3c4ccccc4ccn3c2Cc2ccsc2)cc1	x	-9	x	x	x	-7	x	x
CNC(=O)C1CC(=O)N(CCc2ccc(OC)c(OC)c2)C(=Nc2ccc(F)cc2)S1 (configuration not stated)	-7	1	2	-0.55	-6	12	x	x
COc1ccc(CCCNC(=O)C2CCC(=O)N(CCc3cccc(F)c3)C2)cc1 (configuration not stated)	x	-1	-10	x	-17	-12	x	x
COc1ccc(C2c3ccc4ccccc4c3Oc3ncn(CCN(C)C)c(=N)c32)cc1 (configuration not stated)	x	16	1	x	24	4	x	x
Cn1cc(C(=O)N/N=C/C=C/c2ccccc2)ccc1=O	3	2	2	0.14	4	7	x	x
COC(=O)C/C=N/N=C1/NC(=O)/C(=C/C(=O)O)S1	x	26*	-10	-0.73	10	-2	22	19*
CCc1ccc2c(c1)NC(=O)C2(C)Cc1ccccc1 (configuration not stated)	x	-6	x	x	x	-7	x	x
CC[n+]1c(/C=C/c2ccc(N(C)C)cc2)ccc2ccccc21	1	29*	-5	-0.76	-82	-2	27*	28*
CC1=NOC(=O)/C1=C/c1ccc(-c2ccc(Cl)cc2)o1	17	33*	6	-0.96	65*	-3	99*	107*
COc1ccc(CNCCC(c2ccc(OC(C)C)cc2)C(C)C)cc1OC (configuration not stated)	5	8	-7	-1.1	28	-4	x	x
COc1ccc(C=C2CS(=O)(=O)CC(=Cc3ccc(OC)cc3)C2=O)cc1	x	94*	5	x	x	8	103*	105*
O=C(O)c1cccc(N2C(=O)CCC2=O)c1	x	x	x	-0.81	x	x	x	x
COCCCNC(=O)c1ccc2sc([C@@H]3O[C@H](CO)[C@H](O)[C@H](O)[C@H]3O)nc2c1	x	6	x	x	x	-9	x	x
O=C(Nc1cccc(-c2nc3ccccc3s2)c1)c1cc(=O)c2ccccc2o1	7	-1	3	-0.13	11	-3	x	x
C=C1CCC2C(C)(C(=O)O)CCCC2(C)C1CCC(CO)CCO (configuration not stated)	x	-2	x	x	x	-11	x	x
O=C(/C=C/c1ccc(Br)cc1)c1ccc(NC2=NCCCS2)cc1	-16	89*	7	-1.3	33	8	95*	84*
COc1cc(N(C)C)ccc1C=c1c2ccccc2n2c1cc(-c1ccccc1)[n+]2C	x	24*	2	x	-69	12	22	26*
COC(=O)C1=C(C)NC(C)=C(C(=O)OCC(C)C)C1c1ccccc1[N+](=O)[O-] (configuration not stated)	x	36*	5	x	19	5	36*	95*
